Square brackets hold non-standard residues; d marks the D form. Peptide text beside a SMILES is read from it. Lys(Me3) = C[N+](C)(C)CCCC[C@H](N)C(=O)O

The values that follow come from PMC3603146 (Nature structural & molecular biology, 2012).

One experiment has as its target PHF1 Tudor (WT) (Homo sapiens, UniProt O43189). The experiment can be described thus: NMR 1H,15N HSQC titration of wild type PHF1 Tudor with histone peptides. Format: binding. Particulars: for NMR chemical shift / resonance perturbations in PHF1 Tudor: titration of unlabeled peptide into 15N-labeled wild type Tudor.
In another experiment the target is PHF1 Tudor W41A (Homo sapiens, UniProt O43189, W41A). The experiment can be described thus: NMR 1H,15N HSQC titration of PHF1 Tudor W41A mutant. Format: binding. The conditions noted are these: structure of the protein remained intact. In outline: (§1)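 Uniformly 15N-labeled mutant PHF1 Tudor (residues 14–87) was GST-purified from E. coli BL21(DE3) pLysS grown in 15NH4Cl M9 (0.5 mM IPTG), tag-cleaved and size-exclusion purified. 1H,15N HSQC spectra were recorded at 600 MHz (cryoprobe) with increasing concentrations of 12-mer histone tail peptides. Kd came from nonlinear least-squares fitting of normalized chemical shift changes versus peptide and protein concentration.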

The subject of another experiment is GST-fusion PHF1 Tudor. In words: Pull-down of GST-fusion PHF1 Tudor with biotinylated histone peptides. The conditions noted are these: biotinylated peptides (H3K4, H3K9, unmodified H3: residues 1–21; H3K27, H3K36: residues 21–44), 50 mM Tris pH 7.5, 150 mM NaCl, 0.05% Nonidet P-40; anti-GST western. It counts as binding, human. In outline:
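GST-tagged human PHF1 Tudor (residues 14–87) expressed in E. coli BL21(DE3) pLysS with 0.5 mM IPTG induction, purified on glutathione beads, eluted with 0.05 M reduced glutathione, then size exclusion. The protein was incubated with C-terminally biotinylated peptides (me1/me2/me3 forms) plus streptavidin beads. Beads were washed five times in binding buffer, and bound protein was detected with HRP-conjugated anti-GST monoclonal.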

In another experiment the target is PHF1 Tudor Y47A (Homo sapiens, UniProt O43189, Y47A). The experiment can be described thus: NMR 1H,15N HSQC titration of PHF1 Tudor Y47A mutant. Format: binding. Particulars: structure of the protein remained intact. In short, it runs like this: as §1
Experiment [1] deals with poly (ADP-ribose) PAR polymer. The experiment can be described thus: Poly. It counts as cell-based. The conditions noted are these: Western analysis.
The test system of a further experiment is XRCC1. The experiment can be described thus: XRCC1 accumulation at single stranded breaks upon PARP1 inhibitor treatment. The conditions noted are these: low doses of radiation. It counts as cell-based.
Experiment [2] has as its system Oct4, Nanog, HoxA4 and HoxA11 promoters, mouse ES cells. The experiment can be described thus: ChIP of H3K27me3 in mouse ES cells expressing Flag-PHF1. Particulars: stably expressing Flag-PHF1 vs empty vector; H3K27me3 to total H3; two experiments. Format: cell-based. In outline: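 Mouse ES cells (ww6), grown on fibroblasts or with recombinant LIF, transduced with virus carrying pRTF vector (empty or Flag-PHF1); Flag-PHF1 clones selected. ChIP on 500 μg cross-linked chromatin with anti-H3 or anti-H3K27me3; qPCR with primers near the transcription start site. H3K27me3 expressed as ratio to total H3 to correct for nucleosome density; two separate ChIP experiments.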

Another experiment has as its system HEK293T cells. Format: cell-based. Particulars: HA-tagged PHF1, 48 hours after transfection, compared with empty vector. In short, it runs like this: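 HEK293T cells were grown in DMEM with 10% FBS and penicillin/streptomycin. They were transiently transfected using polyethylenimine with full-length human PHF1 (C-terminal HA tag, pIRES2-EGFP; wild type, W41A or Y47A) or empty plasmid as negative control. Whole-cell lysates were collected 48 h post-transfection for Western blot with rabbit antibodies to HA, histone H3, H3K27me3 and H3K36me3.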

Experiment [3] has as its system MYT1 promoter, HEK293T cells. In words: ChIP at the MYT1 promoter in HEK293T cells. Format: cell-based. The conditions noted are these: upon overexpression of PHF1; normalized to H3. In short, it runs like this:
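HEK293T cells were transiently transfected with empty vector, wild-type HA-PHF1 or W41A/Y47A mutants, then fixed 48 h later (1×10^7 cells, 1% formaldehyde, 14 min, room temperature). Chromatin was sonicated to ~500 bp and immunoprecipitated with 4 μg antibody and Protein A magnetic beads. qPCR was run in triplicate with 7 MYT1 primer sets (−1680 to 866 around TSS). Fold-enrichment = IgG-subtracted %Input ÷ that of reference gene PCLB4. Data are mean ± SD of three biological replicates.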

As to `C[C@H](N)C(=O)N[C@@H](CCCNC(=N)N)C(=O)N[C@H](C(=O)N[C@@H](CCCC[N+](C)(C)C)C(=O)N[C@@H](CCC(N)=O)C(=O)N[C@H](C(=O)N[C@@H](C)C(=O)N[C@@H](CCCNC(=N)N)C(=O)N[C@@H](CCCCN)C(=O)N[C@@H](CO)C(=O)N[C@H](C(=O)NCC(=O)O)[C@@H](C)O)[C@@H](C)O)[C@@H](C)O` [H3K4me3], the “times weaker binding than H3K36me3 (trimethylated at other lysine residues)” value on PHF1 Tudor (WT) (relative to H3K36me3, ITC or NMR (Fig. 3a)) was approximately 8 times. Also, the “NMR chemical shift / resonance perturbations in PHF1 Tudor” value at PHF1 Tudor (WT) is “slightly different patterns of chemical shift changes”.
Turning to `CC(C)[C@H](NC(=O)CNC(=O)CNC(=O)[C@@H](NC(=O)[C@H](C)N)[C@@H](C)O)C(=O)N[C@@H](CCCC[N+](C)(C)C)C(=O)N[C@@H](CCCCN)C(=O)N1CCC[C@H]1C(=O)N[C@@H](Cc1c[nH]cn1)C(=O)N[C@@H](CCCNC(=N)N)C(=O)O` [H3K36me3] (H-ATGGV[Lys(Me3)]KPHR-OH; N-terminus and C-terminus assumed), on PHF1 Tudor (WT), the “NMR chemical shift / resonance perturbations in PHF1 Tudor” value is on record as “large chemical shift perturbations”. In addition, at PHF1 Tudor W41A, the “effect of W41A substitution on binding to H3K36me3” value is given as “disrupted binding”. The “association of PHF1 Tudor in pull-down” value in the experiment with GST-fusion PHF1 Tudor was “associated most strongly”. In addition, the “effect of Y47A substitution on binding to H3K36me3” value on PHF1 Tudor Y47A was “disrupted binding”.
`O=C(c1cc(Cc2n[nH]c(=O)c3ccccc23)ccc1F)N1CCN(C(=O)C2CC2)CC1` [AZD2281]: the “poly (ADP-ribose) PAR polymer” value in [1] is on record as “decrease in poly (ADP-ribose) PAR polymer”. For the same molecule, in the experiment on XRCC1, the “accumulation of XRCC1 at single stranded breaks” value is given as “loss of accumulation”.

B1: Flag-PHF1: Flag-tagged PHF1 stably expressed in mouse ES cells (protein, UniProt Q9Z1B8 1-559, looked up)
PHD finger protein 1: MAQLPRLSRLGAPSLWDPASPAPTSGPRPRLWEGQDVLARWTDGLLYLGTIKKVDSAREVCLVQFEDDSQFLVLWKDISPAALPGEELLCCVCRSETVVPGNRLVSCEKCRHAYHQDCHVPRAPAPGEGEGASWVCRQCVFAIATKRGGALKKGPYARAMLGMKLSLPYGLKGLDWDAGHLSNRQQSYCYCGGPGEWNLKMLQCRSCLQWFHEACTQCLSKPLLYGDRFYEFECCVCRGGPEKVRRLQLRWVDVAHLVLYHLSVCCKKKYFDFDREILPFTSENWDSLLLGELSDTPKGERSSQLLSALNSHKDRFISGREIKKRKCLFGLHARTPPPVELLTGDGAPTSFPSGQGPGGGVSRPLGKRWRSEPEPLRRRQKGKVEELGPPTAAHSRHGSREQRALQASVSPPPPSPNQSYEGSSGYNFRPTDARCLPSSPIRMFASFHPSASTAGTSGDSEPPDRSPLGLHIGFPTDTPKSSPHSVTASSSSVPALTPGFSRHSPPSPLCRSLSPGTGGGVRGGVSYLSRGDPVRVLARRVRPDGSVQYLVEWGGGGIF
modifications: Flag tag
Turning to B1, in experiment [2], the “H3K27me3 level at HoxA4 and HoxA11” value is recorded as “comparable H3K27me3 level”; the “H3K27me3 signal at Oct4 and Nanog” value is listed as “reproducible decrease of the H3K27me3 signal”.

B2: wild type PHF1: full length hPHF1 expressed in HEK293T (HA-tag) or K562 cells (Flag) (protein, UniProt O43189 1-567, looked up)
chain: MAQPPRLSRSGASSLWDPASPAPTSGPRPRLWEGQDVLARWTDGLLYLGTIKKVDSAREVCLVQFEDDSQFLVLWKDISPAALPGEELLCCVCRSETVVPGNRLVSCEKCRHAYHQDCHVPRAPAPGEGEGTSWVCRQCVFAIATKRGGALKKGPYARAMLGMKLSLPYGLKGLDWDAGHLSNRQQSYCYCGGPGEWNLKMLQCRSCLQWFHEACTQCLSKPLLYGDRFYEFECCVCRGGPEKVRRLQLRWVDVAHLVLYHLSVCCKKKYFDFDREILPFTSENWDSLLLGELSDTPKGERSSRLLSALNSHKDRFISGREIKKRKCLFGLHARMPPPVEPPTGDGALTSFPSGQGPGGGVSRPLGKRRRPEPEPLRRRQKGKVEELGPPSAVRNQPEPQEQRERAHLQRALQASVSPPSPSPNQSYQGSSGYNFRPTDARCLPSSPIRMFASFHPSASTAGTSGDSGPPDRSPLELHIGFPTDIPKSAPHSMTASSSSVSSPSPGLPRRSAPPSPLCRSLSPGTGGGVRGGVGYLSRGDPVRVLARRVRPDGSVQYLVEWGGGGIF
modifications: full-length HA or Flag tag
For B2, the “global level of H3K27me3” value in the experiment on HEK293T cells is on record as “decrease in the global level of H3K27me3”. Moreover, the “H3K27me3 levels at MYT1” value in experiment [3] is “substantially reduced”.

B3: Y47A: PHF1 mutant impaired in H3K36me3 binding; HA-tagged, GFP-fusion or in Flag-PHF1-PRC2 complex according to the test (protein, UniProt O43189 1-567, looked up, variant Y47A)
PHD finger protein 1: MAQPPRLSRSGASSLWDPASPAPTSGPRPRLWEGQDVLARWTDGLLALGTIKKVDSAREVCLVQFEDDSQFLVLWKDISPAALPGEELLCCVCRSETVVPGNRLVSCEKCRHAYHQDCHVPRAPAPGEGEGTSWVCRQCVFAIATKRGGALKKGPYARAMLGMKLSLPYGLKGLDWDAGHLSNRQQSYCYCGGPGEWNLKMLQCRSCLQWFHEACTQCLSKPLLYGDRFYEFECCVCRGGPEKVRRLQLRWVDVAHLVLYHLSVCCKKKYFDFDREILPFTSENWDSLLLGELSDTPKGERSSRLLSALNSHKDRFISGREIKKRKCLFGLHARMPPPVEPPTGDGALTSFPSGQGPGGGVSRPLGKRRRPEPEPLRRRQKGKVEELGPPSAVRNQPEPQEQRERAHLQRALQASVSPPSPSPNQSYQGSSGYNFRPTDARCLPSSPIRMFASFHPSASTAGTSGDSGPPDRSPLELHIGFPTDIPKSAPHSMTASSSSVSSPSPGLPRRSAPPSPLCRSLSPGTGGGVRGGVGYLSRGDPVRVLARRVRPDGSVQYLVEWGGGGIF
modifications: HA, GFP or Flag tag
B3: the “global level of H3K27me3” value in the experiment with HEK293T cells is listed as “no effect on the H3K27me3 level”.

B4: W41A: PHF1 mutant impaired in H3K36me3 binding; HA-tagged, GFP-fusion or in Flag-PHF1-PRC2 complex according to the test (protein, UniProt O43189 1-567, looked up, variant W41A)
PHD finger protein 1: MAQPPRLSRSGASSLWDPASPAPTSGPRPRLWEGQDVLARATDGLLYLGTIKKVDSAREVCLVQFEDDSQFLVLWKDISPAALPGEELLCCVCRSETVVPGNRLVSCEKCRHAYHQDCHVPRAPAPGEGEGTSWVCRQCVFAIATKRGGALKKGPYARAMLGMKLSLPYGLKGLDWDAGHLSNRQQSYCYCGGPGEWNLKMLQCRSCLQWFHEACTQCLSKPLLYGDRFYEFECCVCRGGPEKVRRLQLRWVDVAHLVLYHLSVCCKKKYFDFDREILPFTSENWDSLLLGELSDTPKGERSSRLLSALNSHKDRFISGREIKKRKCLFGLHARMPPPVEPPTGDGALTSFPSGQGPGGGVSRPLGKRRRPEPEPLRRRQKGKVEELGPPSAVRNQPEPQEQRERAHLQRALQASVSPPSPSPNQSYQGSSGYNFRPTDARCLPSSPIRMFASFHPSASTAGTSGDSGPPDRSPLELHIGFPTDIPKSAPHSMTASSSSVSSPSPGLPRRSAPPSPLCRSLSPGTGGGVRGGVGYLSRGDPVRVLARRVRPDGSVQYLVEWGGGGIF
modifications: HA, GFP or Flag tag
Regarding B4, in the experiment with HEK293T cells, the “global level of H3K27me3” value is recorded as “no effect on the H3K27me3 level”.
